Data: ChEMBL document CHEMBL1926614, “Substituted thiazoles V. synthesis and antitumor activity of novel thiazolo[2,3-b]quinazoline and pyrido[4,3-d]thiazolo[3,2-a]pyrimidine analogues” (2012)

Tests used:
Assay type in all cases: functional
CCRF-CEM = assay: Growth inhibition of human CCRF-CEM cells at 10 uM after 48 hrs by coulter counting; conditions: read-out: GI
Summary of the method: (§1)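 Single-dose primary screen across the full NCI 60-cell-line panel. Stocks were made in DMSO and diluted in PBS to a final DMSO below 1%. Cultures at 6 × 10⁴ cells/ml were run in duplicate wells alongside PBS/DMSO vehicle controls at 37 °C in humidified 5% CO₂. Data were expressed as percent growth of treated cells.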

HCC 2998 = assay: Growth inhibition of human HCC2998 cells at 10 uM after 48 hrs by coulter counting; conditions: HCC 2998, 48 h, read-out: GI; summary of the method: as §1
NCI-H522 = assay: Growth inhibition of human NCI-H522 cells at 10 uM after 48 hrs by coulter counting; conditions: NCI-H522, 48 h, read-out: GI; summary of the method: as §1
SF-268 = assay: Growth inhibition of human SF268 cells at 10 uM after 48 hrs by coulter counting; conditions: SF-268, 48 h, read-out: GI; summary of the method: as §1
K562 = assay: Growth inhibition of human K562 cells at 10 uM after 48 hrs by coulter counting; conditions: K562, 48 h, read-out: GI; summary of the method: as §1
HCT-116 = assay: Growth inhibition of human HCT116 cells at 10 uM after 48 hrs by coulter counting; conditions: HCT-116, 48 h, read-out: GI; summary of the method: as §1
SNB-75 = assay: Growth inhibition of human SNB75 cells at 10 uM after 48 hrs by coulter counting; conditions: SNB-75, 48 h, read-out: GI; summary of the method: as §1
A498 = assay: Growth inhibition of human A498 cells at 10 uM after 48 hrs by coulter counting; conditions: A498, 48 h, read-out: GI; summary of the method: as §1
CAKI-1 = assay: Growth inhibition of human Caki1 cells at 10 uM after 48 hrs by coulter counting; conditions: CAKI-1, 48 h, read-out: GI; summary of the method: as §1
UACC-257 = assay: Growth inhibition of human UACC257 cells at 10 uM after 48 hrs by coulter counting; conditions: UACC-257, 48 h, read-out: GI
Summary of the method: (§2)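 Single-dose screen in the NCI 60 human tumor cell line panel (nine subpanels). Compounds dissolved in DMSO and diluted in phosphate buffered saline, keeping final DMSO below 1%. Added in duplicate wells to cells at 6 × 10⁴ cells/ml. Controls held PBS and DMSO at matching dilutions. Incubated at 37 °C, humidified, 5% CO₂. Reported as percent growth of treated cells.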

LOX IMVI = assay: Growth inhibition of human LOXIMVI cells at 10 uM after 48 hrs by coulter counting; conditions: read-out: GI; summary of the method: as §1
HT-29 = assay: Growth inhibition of human HT-29 cells at 10 uM after 48 hrs by coulter counting; conditions: HT-29, 48 h, read-out: GI; summary of the method: as §1
HOP-62 = assay: Growth inhibition of human HOP62 cells at 10 uM after 48 hrs by coulter counting; conditions: HOP-62, 48 h, read-out: GI; summary of the method: as §1
U-251 = assay: Growth inhibition of human U251 cells at 10 uM after 48 hrs by coulter counting; conditions: U-251, 48 h, read-out: GI; summary of the method: as §2
MDA-MB-435 = assay: Growth inhibition of human MDA-MB-435 cells at 10 uM after 48 hrs by coulter counting; conditions: MDA-MB-435, 48 h, read-out: GI; summary of the method: as §1
SK-MEL-28 = assay: Growth inhibition of human SK-MEL-28 cells at 10 uM after 48 hrs by coulter counting; conditions: SK-MEL-28, 48 h, read-out: GI; summary of the method: as §1
SF-295 = assay: Growth inhibition of human SF295 cells at 10 uM after 48 hrs by coulter counting; conditions: SF-295, 48 h, read-out: GI; summary of the method: as §1
A549 = assay: Growth inhibition of human A549 cells at 10 uM after 48 hrs by coulter counting; conditions: A549, 48 h, read-out: GI; summary of the method: as §1
SK-MEL-5 = assay: Growth inhibition of human SK-MEL-5 cells at 10 uM after 48 hrs by coulter counting; conditions: SK-MEL-5, 48 h, read-out: GI; summary of the method: as §1
UO-31 = assay: Growth inhibition of human UO31 cells at 10 uM after 48 hrs by coulter counting; conditions: UO-31, 48 h, read-out: GI; summary of the method: as §2
NCI/ADR-RES = assay: Growth inhibition of human NCI/ADR-RES cells at 10 uM after 48 hrs by coulter counting; conditions: read-out: GI; summary of the method: as §1
T47D = assay: Growth inhibition of human T47D cells at 10 uM after 48 hrs by coulter counting; conditions: read-out: GI; summary of the method: as §2
UACC-62 = assay: Growth inhibition of human UACC62 cells at 10 uM after 48 hrs by coulter counting; conditions: UACC-62, 48 h, read-out: GI; summary of the method: as §2
IGROV-1 = assay: Growth inhibition of human IGROV1 cells at 10 uM after 48 hrs by coulter counting; conditions: IGROV-1, 48 h, read-out: GI; summary of the method: as §1
NCI-H226 = assay: Growth inhibition of human NCI-H226 cells at 10 uM after 48 hrs by coulter counting; conditions: NCI-H226, 48 h, read-out: GI; summary of the method: as §1
KM12 = assay: Growth inhibition of human KM12 cells at 10 uM after 48 hrs by coulter counting; conditions: KM12, 48 h, read-out: GI; summary of the method: as §1
MCF7 = assay: Growth inhibition of human MCF7 cells at 10 uM after 48 hrs by coulter counting; conditions: MCF7, 48 h, read-out: GI; summary of the method: as §1
EKVX = assay: Growth inhibition of human EKVX cells at 10 uM after 48 hrs by coulter counting; conditions: read-out: GI; summary of the method: as §1
HL-60(TB) = assay: Growth inhibition of human HL-60(TB) cells at 10 uM after 48 hrs by coulter counting; conditions: HL-60, 48 h, read-out: GI
Summary of the method: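 Test compound was dissolved in DMSO and diluted in phosphate-buffered saline to a final DMSO level below 1%. Dilutions were plated in duplicate with cell culture at 6 × 10⁴ cells/ml. Vehicle controls held PBS and DMSO at matching dilutions. Incubation was at 37 °C, humidified, under 5% CO₂. Data were reported as percent growth of treated cells.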

DU-145 = assay: Growth inhibition of human DU145 cells at 10 uM after 48 hrs by coulter counting; conditions: DU-145, 48 h, read-out: GI; summary of the method: as §1
OVCAR-4 = assay: Growth inhibition of human OVCAR4 cells at 10 uM after 48 hrs by coulter counting; conditions: OVCAR-4, 48 h, read-out: GI; summary of the method: as §1
[1] = Growth inhibition of human NCI-322M cells at 10 uM after 48 hrs by coulter counting; conditions: read-out: GI; summary of the method: as §1
RPMI-8226 = assay: Growth inhibition of human RPMI8226 cells at 10 uM after 48 hrs by coulter counting; conditions: RPMI-8226, 48 h, read-out: GI; summary of the method: as §1
SK-MEL-2 = assay: Growth inhibition of human SK-MEL-2 cells at 10 uM after 48 hrs by coulter counting; conditions: SK-MEL-2, 48 h, read-out: GI; summary of the method: as §1
MOLT-4 = assay: Growth inhibition of human MOLT4 cells at 10 uM after 48 hrs by coulter counting; conditions: MOLT-4, 48 h, read-out: GI; summary of the method: as §1
NCI-H23 = assay: Growth inhibition of human NCI-H23 cells at 10 uM after 48 hrs by coulter counting; conditions: NCI-H23, 48 h, read-out: GI; summary of the method: as §1
SNB-19 = assay: Growth inhibition of human SNB19 cells at 10 uM after 48 hrs by coulter counting; conditions: SNB-19, 48 h, read-out: GI; summary of the method: as §1
M14 = assay: Growth inhibition of human M14 cells at 10 uM after 48 hrs by coulter counting; conditions: M14, 48 h, read-out: GI; summary of the method: as §1
ACHN = assay: Growth inhibition of human ACHN cells at 10 uM after 48 hrs by coulter counting; conditions: read-out: GI; summary of the method: as §1
NCI-H460 = assay: Growth inhibition of human NCI-H460 cells at 10 uM after 48 hrs by coulter counting; conditions: NCI-H460, 48 h, read-out: GI; summary of the method: as §1
BT-549 = assay: Growth inhibition of human BT549 cells at 10 uM after 48 hrs by coulter counting; conditions: BT-549, 48 h, read-out: GI; summary of the method: as §1

Measured: inhibition of growth at 10 µM

CC1=CSC2=NC3=C(CCC/C3=C\c3cccs3)C(c3cccs3)N12 (stereo unspecified)
24.5%: UO-31
11.4%: HL-60(TB)
14.3%: A498
16.6%: SNB-75
11.3%: HOP-62
> 10%: all other assays above
